According to the EternaBench riboswitch data:

System: MS2 coat protein
Experiment: apparent Kd, MS2 coat protein; higher = weaker binding; RNA-MaP array; FMN 200 µM where present
Method in brief: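 Stalled E. coli RNA polymerase transcribed each design on Illumina sequencing-chip clusters. The clusters were titrated with SNAP-549-labelled MS2 coat protein, starting at 0.7 or 1.5 nM and doubling up to 3 µM, first without ligand and then with constant ligand, in 100 mM Tris-HCl pH 7.5, 80 mM KCl, 4 mM MgCl2, BSA, DTT, yeast tRNA and Tween-20. Green signal was normalised to red-channel RNA signal and to the control-cluster median Fmax. The apparent Kd is the median of filtered binding-curve fits made for each cluster.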

[1] = designed as: OFF switch for flavin mononucleotide, no ligand
[2] = ligand present: flavin mononucleotide, designed as: OFF switch for flavin mononucleotide
[3] = designed as: ON switch for flavin mononucleotide, no ligand
[4] = ligand present: flavin mononucleotide, designed as: ON switch for flavin mononucleotide

Sequence | apparent Kd [1] [nM] | apparent Kd [2] [nM] | apparent Kd [3] [nM] | apparent Kd [4] [nM]
UACCUACAUGAGGAUCACCCAUGUCAGGAUAUGUGCUGAGACGACAUCGACUUUCAGCGUAGAAGGGACCAGGG | 24.4 | 46.5 |  | 
GCCAAUGUGGAGGAUAUCGACUUCGAAAGAAGUCGAGAAGGCCACACAUGAGGAUCACCCAUGUGAUGCCUGGC | 199 | 231 |  | 
AAGGAUCGCACAGGAUAUCAUACAUGAGGAUCACCCAUGUCAGAAAACAAAUGAGAAGGGUGCGCAUUAAUUGCUUGUGAAGAA |  |  | 17.9 | 4.65
UUAAAUCAUGUAGGAUAUGCAUGGCCAAGCUAGGCAGAAGGACAUGAGGAUCACCCAUGUUAUAGCUACCAAGUAAGGUGGCAA | 32.9 | 279 |  | 
ACCUCACAUGAGGAUCACCCAUGUCAGGAUAUACCCAAAGCUGCGAAAAUAUCCAGCUGUAGAAGGGACAGGCU | 13.9 | 16.1 |  | 
CCAGAGGUCACAGGAUAUGACUCGUCCAAAUGGUCAGAAGGGUGAAUCACAUUAUGUAUACAUGAGGAUCACCCAUGUCCUACG |  |  | 93.2 | 498
AAACAACGUCAGAAGGCCGAUGGAUUUGACCACGGAGGAUAUGACAUGAGGAUCACCCAUGUGAUGCUUCUAACCCGCUGGGCC | 31.3 | 289 |  | 
AUCAGCUCGUCAGGAUAUACGUCACUGCGUCAGCAGUGUGGAAAGAUCACAUGAGGAUCACCCAUGUAGAAGGGACGAGCUGAU | 36.2 | 279 |  | 
AAUUGAAACGUAGGAUAUCGCACAAAUCUAAAACGAGAAGGACGUACAUGAGGAUCACCCAUGUUAAAUGGUGUAGAUUAGAUG | 543 | 636 |  | 
GUCAUCUCAUGAGGAUAUGCUCGGGUUUCCCGAGCAGAAGGCAUGUCAUAAGACAUGAGGAUCACCCAUGUAUUUAAGAUUGUA |  |  | 49.6 | 8.92
GGACGUCACAUUAACAUGAGGAUCACCCAUGUCAAAGGACAUGAGGAUAUGGAUCCUAAUUGGAUCCAGAAGGCAUGGACGUCC |  |  | 398 | 34.3
AAUCCACAUGAGGAUCACCCAUGUCAGGAUAUUGUUACUAGAGCGCACCUGUGUUCUACGAGAAGGGACUAAAC | 12 | 12.2 |  | 
AUCAGAUCUCGACUGUCCAACAUGAGGAUCACCCAUGUCAGAAGAAGGGACUAUUAACUAAUCUGUCAGGAUAUUUUGACGCGG | 10.6 | 49.7 |  | 
GUGCGGUCAGGAUAUGCAUGGCGGGACUUGCGUCGUGGCGUGGAGAAGGGACAUGAGGAUCACCCAUGUGGAGG | 107 | 84.9 |  | 
UGAUCGAGAGAUCUUAGAUUCUGGUAGGAUAUACAUUAUGUUUGAUAUACAUGAGGAUCACCCAUGUAGAAGGACUAGAGUCUA | 7.34 | 15.9 |  | 
GUAGAGGAUUGAGGAUAUGCAGAGAGAUCAUGCGCGUCGCGCACAUGAGGAUCACCCAUGUAAGAGCAGAAGGUAACUAUGGAC | 79.9 | 49.3 |  | 
UUUGCAUUCCGAGGAUAUUCAUUUAAUGACUUCACAUGAGGAUCACCCAUGUGGCGCUUGCGCCGGGAGAAGGCGGUUUGCUUU |  |  | 25.6 | 24.1
GGACGUCACAUUAACAUGAGGAUCACCCAUGUCAAAAGACAUGAGGAUAUGGAUGCGAAACGCAUCCAGAAGGCAUGGACGUCC |  |  | 629 | 41.1
CGUCCACAUGAGGAUCACCCAUGUUAGGAUAUAAACGCCGUAGUCCAAGGACGGGCCUUUAGAAGGAGCGCGGG | 13.9 | 25.6 |  | 
AGCUCGGGUUAGGAUAUUCGCAGCAAGAUGACCGAAGAAGGGACCACAUGAGGAUCACCCAUGUUUGUUUAGAA | 25.9 | 24.5 |  | 
UUUUACGCAGGAUAUACAUUUUUUUUAUUAUCCUCAUUAUUACAUGAGGAUCACCCAUGUAGAAGGGCGAUUUU | 75.7 | 99.7 |  | 
GGUCGUCACAUCUACAUGAGGAUCACCCAUGUCAAAAGACAUGAGGAUAUGCAUCCUAAUUGGAUGCAGAAGGCAUGGACGACC |  |  | 1280 | 66.8
UGGUAGGGAGGAUAUCGGAGACCAAACAUGAGGAUCACCCAUGUGCCAUCCCGUGUAUCUUGAGAAGGUUCUACCA | 14.8 | 23.4 |  | 
CGCUAAGAUGGGUCUAAUGGACCACAGGAUAUGCUUGUACAUGAGGAUCACCCAUGUAAUAUUGUGCAGAAGGGUGGAUUUGCG |  |  | 18.9 | 7.03
AAACCGUGUGGAGGAUAUGCAGUUGAGGUGAGGUGGCAACUCUAUACGACCGCAGAAGGCCACAUGAGGAUCACCCAUGUAGGU | 293 | 61.5 |  | 
UUGUGCUUAGAGAAGGUUCAAACUACAUAUUGCGCACAUGAGGAUCACCCAUGUUGGUGAAUAAGAAAGGAUAUUUGACUGUGC | 487 | 360 |  | 
UUUUAACAUGAGGAUCACCCAUGUCGUUCAAAUCAAGGAUAUCAGGCGUGUGCACACGCCUGAGAAGGUGAAUCUC |  |  | 135 | 320
UUGGCAUCGUAGAAGGGUGACAUGAGGAUCACCCAUGUGACGAUAUUUCUCGAGAUAUGUCGUCCACAGGAUAUACGAGCGAAC |  |  | 72.3 | 42.4

Sequence | apparent Kd [1] [nM] | apparent Kd [2] [nM] | apparent Kd [3] [nM] | apparent Kd [4] [nM]
CCUCGCCCUCUUGCACAUGAGGAUCACCCAUGUUUUACGUACUAGGAUAUAGCUAUGUUCAAUCGUUAGAAGGAGUUCAUGGAU | 110 | 105 |  | 
GCGUUGAACGAGAAGGCCAAUACAUGAGGAUCACCCAUGUUAAGUUGUUUUGGAGGAUAUCGAACGCAUUCAAUAUUGCAACGC | 6.65 | 5.84 |  | 
ACCACGGGAGGAUAUACAUGAGGAUCACCCAUGUCAACUCCACGUGCCCACGUCCUCUGUAGAAGGCCCUACAU | 16 | 24.3 |  | 
UUUGUAAUGUCAGGAUAUAUAAUAAGUCAUACAGUAGAAGGGAUAAUAAUACUCAUGUACAUGAGGAUCACCCAUGUUAAAUAU |  |  | 98.8 | 52.4
AAAAAAAGAGGAUAUACAUGAGAAAAAAAAAUGUAAAAAAAACAUGAGGAUCACCCAUGUAGAAGGCUUAAAAA | 34.6 | 45.4 |  | 
CCACCUACUGAGGAUAUUGCAUCACCCGACUGAUAAGAAGGCAGAACAUGAGGAUCACCCAUGUGGGUACUCAC | 94 | 103 |  | 
AAUAUAAGAGCUGGAAAUAACUCAACAUGAGGAUCACCCAUGUAGGAUAUCAGCACGAUAAGUGCUGAGAAGGACAUCCAGCUC | 14.4 | 14.6 |  | 
AGAAAACAUGAGGAUCACCCAUGUAAGGAUAUGCUAAGGGUGGCUUCGGCCACCCAAUGCAGAAGGUACAAAUA | 49.6 | 59.7 |  | 
UUACUAUUACAGAAGGUUAAAUAAUAUAUAAAUGAAGGAUAUGUAACAUGAGGAUCACCCAUGUUUCACCCACAUGAGGAUCAU | 9.63 | 9.57 |  | 
ACCUCACAUGAGGAUCACCCAUGUUAGGAUAUCUCGACACUCCGCGGGCGGUAGCGUCAGAGAAGGAACGUGCU | 29.1 | 24.9 |  | 
AGGUCACAUGAGGAUCACCCAUGUCAGGAUAUCGUCACUGGAGCUGCGGCUCCAGUGACGAGAAGGGAUAAUUA | 45.5 | 70.5 |  | 
UCAUGGAAGCAGGAUAUGCUUGUUUAAUUGUUUGCAGAAGGGCUAACAUGAGGAUCACCCAUGUAAGAGGUCUA | 45.8 | 34.1 |  | 
GAUGCAUAUGAGAAGGCGAUCAUGAAACAUGAUCGAGGAUAUCAUGUAAACAUGAGGAUCACCCAUGUAUGGGAAAAGUGCAUC |  |  | 72.4 | 11.4
GUAUGAGCGAUAGGAUAUACUGGGAUUGAAUGGGUAGAAGGAUUUCUUGUGGGAAAGACAUGAGGAUCACCCAUGUCGCGGACC |  |  | 255 | 165
ACAUGAGGAUCACCCAUGUAUUUGUAGGAUAUACACAAUUAUUUAUUACUCUAAUUAAUAUGUUUGUAGAAGGACACUGCAUGA | 11.5 | 11.9 |  | 
CACAUUUUAACAGGAUAUGUAAGGUAGCUUAUUAUUGCAUAUACAAUUAUUACAGAAGGGUUAUACAUGAGGAUCACCCAUGUG |  |  | 22.8 | 17.1
GUAGCAUACCGAGGAUAUUCAGGGCAUAAAUAAACAUGAGGAUCACCCAUGUGGCGAAAGCCUAGGGAGAAGGCGGAAUGCUAC |  |  | 18.5 | 15.3
UUGAUUAUACAAGGAUAUCAAUUGUAAUUAAGACUUACAUGAGGAUCACCCAUGUUAAUAUUUUAUGAGAAGGUGUAUUUUCAG |  |  | 38.3 | 25.7
GUAGCAUACCGAGGAUAUUCAUACAAUAAAUAAACAUGAGGAUCACCCAUGUGGCGAAAGCCUAGGGAGAAGGCGGAAUGCUAC |  |  | 154 | 21.8
GUCGGAAACGACAAGUAGCAAUCGGAGGAUAUUCAUUAAAACAUGAGGAUCACCCAUGUAAAAUGGGAGAAGGCCGAUUGCUAC |  |  | 13.6 | 6.03
UCCUGGCGAGGAUAUACAAUGUUUUUCGCGUGUAGUUGGAAACAUGAGGAUCACCCAUGUAGAAGGUGCUACUG | 32.6 | 25.6 |  | 
AUCAGCUCGUCAGGAUAUACGUCACUGCGUCAGCAGUGUGGUAAGAUCACAUGAGGAUCACCCAUGUAGAAGGGACGACCUGAU | 13.8 | 278 |  | 
GAUUUAGAGCAGGAUAUCAUAGAAAUGUAUGAAUGAGAAGGGCUCACAUGAGGAUCACCCAUGUGGUCCUAGAU | 25.4 | 240 |  | 
AUACUCAUGUAAGGAUAUGCAGCCGUUUCGGCUGCAGAAGGUACUAUAAUACAUGAGGAUCACCCAUGUCUCUCGCAUUGCGAG |  |  | 131 | 178
GUAGAGUAGUGAGGAUAUACGAGCUCGAUAGAGCGGCGAUCCAAUAAUACAUGAGGAUCACCCAUGUAGAAGGCACUUCUCUAC | 6.71 | 91 |  | 
ACACAGCGAGGAUAUACAUGAGGAUCACCCAUGUGGUGGCGGUUACGGUAGGACUAGUGUAGAAGGUGCCGUGG | 480 | 414 |  | 
ACAAAGGUAGGAUAUCGGACUAUGGACAUGAGGAUCACCCAUGUGCGUCCAAUGCCCAACCGAGAAGGACCAACAG | 47.1 | 89 |  | 
